Reference: ChEMBL document CHEMBL4699576, “Oxidized Juncuenin B Analogues with Increased Antiproliferative Activity on Human Adherent Cell Lines: Semisynthesis and Biological Evaluation” (J Nat Prod, 2020)
pIC50: −log10 of the molar value. Activity calls are given as the source filed them. The calls are words filed in the database; no cut-off is given here.

Columns and labels:
A2780 [1] = assay: Antiproliferative activity against human A2780 cells assessed as reduction in cell viability after 72 hrs by MTT assay; type: functional, cell-based; conditions: A2780, 72 h
Method in brief: (§1)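 Cells were grown in MEM with 10% FBS, 1% nonessential amino acids and 1% penicillin–streptomycin–amphotericin B at 37 °C in humidified 5% CO2. They were seeded at 5000 cells/well and exposed to 0.1–30 μM compound for 72 h. MTT (5 mg/mL solution) was added for 4 h, and formazan was dissolved in DMSO and read at 545 nm against untreated cells. IC50 values came from normalized sigmoidal dose–response fits.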

MDA-MB-231 = assay: Antiproliferative activity against human MDA-MB-231 cells assessed as reduction in cell viability after 72 hrs by MTT assay; type: functional, cell-based; conditions: MDA-MB-231, 72 h
[2] = Selectivity ratio of IC50 for antiproliferative activity against human T47D cells to IC50 for antiproliferative activity against human MCF7 cells; type: functional
NIH3T3 [3] = assay: Antiproliferative activity against mouse NIH/3T3 cells assessed as reduction in cell viability after 72 hrs by MTT assay; type: functional, cell-based; conditions: NIH3T3, 72 h; method in brief: as §1
HeLa [4] = assay: Antiproliferative activity against human HeLa cells assessed as reduction in cell viability after 72 hrs by MTT assay; type: functional, cell-based; method in brief: as §1
MCF7 [5] = assay: Antiproliferative activity against human MCF7 cells assessed as reduction in cell viability after 72 hrs by MTT assay; type: functional, cell-based; conditions: MCF7, 72 h; method in brief: as §1
HeLa [6] = assay: Antiproliferative activity against human HeLa cells assessed as reduction in cell viability at 0.1 to 30 uM after 72 hrs by MTT assay; conditions: dose microM 0.1-30, time 72.0 hrs
C-33-A [7] = assay: Antiproliferative activity against human C33A cells assessed as reduction in cell viability at 0.1 to 30 uM after 72 hrs by MTT assay; type: functional, cell-based; conditions: dose microM 0.1-30, time 72.0 hrs
Method in brief: (§2)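 C33A cells were kept in MEM with 10% FBS, 1% nonessential amino acids and 1% penicillin–streptomycin–amphotericin B at 37 °C under 5% CO2. They were seeded at 10 000 cells/well and treated with 0.1–30 μM for 72 h. MTT (5 mg/mL solution) was added for 4 h, and formazan was dissolved in DMSO and read at 545 nm against untreated controls. IC50 values came from normalized sigmoidal curve fits.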

MCF7 [8] = assay: Antiproliferative activity against human MCF7 cells assessed as reduction in cell viability at 0.1 to 30 uM after 72 hrs by MTT assay; conditions: dose microM 0.1-30, time 72.0 hrs
A2780 [9] = assay: Antiproliferative activity against human A2780 cells assessed as reduction in cell viability at 0.1 to 30 uM after 72 hrs by MTT assay; type: functional, cell-based; conditions: dose microM 0.1-30, time 72.0 hrs; method in brief: as §1
T47D [10] = assay: Antiproliferative activity against human T47D cells assessed as reduction in cell viability after 72 hrs by MTT assay; type: functional, cell-based; method in brief: as §1
T47D [11] = assay: Antiproliferative activity against human T47D cells assessed as reduction in cell viability at 0.1 to 30 uM after 72 hrs by MTT assay; type: functional, cell-based; conditions: dose microM 0.1-30, time 72.0 hrs; method in brief: as §1
SiHa [12] = assay: Antiproliferative activity against human SiHa cells assessed as reduction in cell viability at 0.1 to 30 uM after 72 hrs by MTT assay; type: functional, cell-based; conditions: dose microM 0.1-30, time 72.0 hrs; method in brief: as §1
C-33-A [13] = assay: Antiproliferative activity against human C33A cells assessed as reduction in cell viability after 72 hrs by MTT assay; type: functional, cell-based; method in brief: as §2
NIH3T3 [14] = assay: Antiproliferative activity against mouse NIH/3T3 cells assessed as reduction in cell viability at 0.1 to 30 uM after 72 hrs by MTT assay; type: functional, cell-based; conditions: dose microM 0.1-30, time 72.0 hrs; method in brief: as §1
SiHa [15] = assay: Antiproliferative activity against human SiHa cells assessed as reduction in cell viability after 72 hrs by MTT assay; type: functional, cell-based; method in brief: as §1
SGC-7901 = assay: Antiproliferative activity against human SGC-7901 cells assessed as reduction in cell viability after 48 hrs by Alamar Blue assay; type: functional, cell-based; conditions: SGC-7901, 48 h
AGS = assay: Antiproliferative activity against human AGS cells assessed as reduction in cell viability after 48 hrs by Alamar Blue assay; type: functional, cell-based

Row | SMILES | Activity (HeLa [6]) | Activity (C-33-A [7]) | Activity (MCF7 [8]) | Activity (A2780 [9]) | Activity (NIH3T3 [14]) | also measured
1 | C=Cc1c(C)c(O)cc2c1CCc1c-2ccc(O)c1C |  |  |  |  |  | pIC50 (A2780 [1]): 5.14; pIC50 (MDA-MB-231): 5.03; Ratio IC50 [2]: 2.5; pIC50 (NIH3T3 [3]): < 4.52; pIC50 (HeLa [4]): 5.54; pIC50 (MCF7 [5]): 4.93
2 | C=CC1=C(C)C(=O)C=C2c3ccc(O)c(C)c3CC[C@]21OC | inactive | inactive | inactive | inactive |  | 
3 | C=CC1=C(C)C(=O)C=C2c3ccc(O)c(C)c3CC[C@@]21OCC | Active |  | Active |  |  | pIC50 (T47D [10]): 5.06; pIC50 (A2780 [1]): 5.55; Activity (T47D [11]): Active; pIC50 (NIH3T3 [3]): < 4.52; pIC50 (HeLa [4]): 5.43; Activity (SiHa [12]): inactive; pIC50 (C-33-A [13]): 5.31
4 | C=CC1=C(C)C(=O)C=C2C3=C(CCC21OCC)C(C)(OCC)C(=O)C=C3 (racemic; 6a) | Active | Active | Active | Active | Active | 
5 | C=CC1=C2CCc3c(ccc(O)c3C)C2=CC(=O)C1(C)OCC (racemic) | inactive | inactive | inactive | inactive | inactive | 
6 | C=Cc1c(C)c(O)cc2c3c(ccc12)C(C)(OCC)C(=O)C=C3 (racemic) | inactive | inactive | inactive | inactive | inactive | 
7 | C=CC1=C(C)C(=O)C=C2C3=C(CC[C@]21OC)[C@](C)(OC)C(=O)C=C3 (stereo in doubt) |  |  |  |  |  | pIC50 (T47D [10]): 4.82; pIC50 (SiHa [15]): 4.70
8 | C=CC1=C(C)C(=O)C=C2C3(OCC)C=CC(=O)C(C)=C3CCC21OCC (racemic) | inactive | inactive | inactive | inactive | inactive | 
9 | C=CC1=C(C)C(=O)C=C2C3=C(CCC21OCC)C(C)(OCC)C(=O)C=C3 (racemic; 6b) | Active | Active | Active | Active | Active | 
10 | C=CC1=C(C)C(=O)C=C2C3=C(CC[C@]21OC)[C@@](C)(OC)C(=O)C=C3 (stereo in doubt) |  |  |  |  |  | pIC50 (T47D [10]): 4.82; pIC50 (SiHa [15]): 4.70; pIC50 (NIH3T3 [3]): < 4.52
11 | C=Cc1c(C)c(O)c(OC)c2c3c(ccc12)C(C)(OC)C(=O)C=C3 (racemic) | inactive | inactive | inactive | inactive | inactive | 
12 | C=CC1=C(C)C(=O)C=C2c3ccc(O)c(C)c3CC[C@@]21OC | Active |  |  |  |  | pIC50 (A2780 [1]): 5.06; Activity (T47D [11]): Active; pIC50 (NIH3T3 [3]): 4.59; pIC50 (HeLa [4]): 6.05; pIC50 (C-33-A [13]): 5.28; pIC50 (MCF7 [5]): 5.21
13 | C=CC1=C(C)C(=O)C=C2C3(OC)C=CC(=O)C(C)=C3CCC21OC (racemic; 2b) | inactive | inactive | inactive | inactive | inactive | 
14 | C=CC1=C(C)C(=O)C=C2c3ccc(O)c(C)c3CC[C@]21OCC | inactive | inactive |  | inactive |  | Activity (SiHa [12]): inactive
15 | C=CC1=C(C)C(=O)C(OCCCC)(OCCCC)c2c1ccc1c2C=CC(=O)C1(C)OCCCC (racemic) | inactive | inactive | inactive | inactive | inactive | 
16 | C=CC1=C(C)C(=O)C=C2C3=C(CC[C@@]21OC)[C@@](C)(OC)C(=O)C=C3 (stereo in doubt) |  |  |  |  |  | pIC50 (T47D [10]): 4.82; pIC50 (SiHa [15]): 4.70
17 | C=CC1=C(C)C(=O)C=C2C3(OC)C=CC(=O)C(C)=C3CCC21OC (racemic; 2a) | inactive | inactive | inactive | inactive | inactive | 
18 | C=Cc1cc(O)cc2ccc3c(C)c(O)ccc3c12 |  |  |  |  |  | pIC50 (SGC-7901): 4.44; pIC50 (AGS): 4.48
19 | C=CC1=C(C)C(=O)C=C2C3=C(CC[C@@]21OC)[C@](C)(OC)C(=O)C=C3 (stereo in doubt) | Active |  |  |  |  | pIC50 (T47D [10]): 4.82; pIC50 (A2780 [1]): 5.11; pIC50 (SiHa [15]): 4.70; Activity (T47D [11]): Active; pIC50 (NIH3T3 [3]): 4.67; pIC50 (C-33-A [13]): 5.28
